What was measured:
Assay type in all cases: functional, cell-based
[1] = system: RAW264.7; assay: Inhibition of LPS-induced NO production in mouse RAW264.7 cells after 24 hrs by Griess reagent based assay; details: RAW264.7, 24 h
In short: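 RAW 264.7 cells seeded at 2 × 10^6 cells/mL, stimulated with 1 μg/mL LPS with or without compound, 37 °C for 24 h. Supernatant nitrite measured as NO indicator: Griess reagent, room temperature 10 min, absorbance 550 nm against sodium nitrite standard curve. Viability of remaining cells by colorimetric cell counting kit. IC50 as mean of triplicate experiments.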

[2] = system: RAW264.7; assay: Inhibition of LPS-induced IL-1beta production in mouse RAW264.7 cells after 24 hrs by ELISA; details: RAW264.7, 24 h
In short: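 RAW 264.7 cells at 2 × 10^6 cells/mL stimulated with 1 μg/mL LPS in presence or absence of compound, 37 °C, 24 h. IL-1β in culture medium quantified by commercial ELISA kit. Remaining-cell viability checked by colorimetric cell counting kit. IC50 as mean of triplicate experiments.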

[3] = system: RAW264.7; assay: Inhibition of LPS-induced iNOS gene expression in mouse RAW264.7 cells at 12.5 to 50 uM after 24 hrs by RT-PCR method
In short: (§1)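 Total RNA isolated with TRIZOL; single-stranded cDNA made from 2 μg total RNA, then PCR for iNOS or IL-1β transcripts. Products run on 1% agarose gels, stained with 5 μg/mL ethidium bromide. Cells LPS-stimulated, compound tested across doses.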

[4] = system: RAW264.7; assay: Inhibition of LPS-induced IL-1beta gene expression in mouse RAW264.7 cells at 12.5 to 50 uM after 24 hrs by RT-PCR method; in short: as §1

SMILES | IC50 [1] [µM] | IC50 [2] [µM] | inhibition [3] | inhibition [4]
CC1(C)C[C@H](O)C[C@@]2(C)OC(=O)C=C12 [LOLIOLIDE] | > 50 | > 50 | – | –
COc1ccc(Oc2cc(=O)c3cc(O)c(CC=C(C)C)c(O)c3o2)cc1 | 27.5 | 28.9 | – | –
COc1cc2c(cc1OC)-c1c(cc(OC)c(OC)c1OC)CC2 | > 50 | > 50 | – | –
COc1cc([C@@H]2OC[C@@H]3[C@H]2CO[C@H]3c2cc(OC)c(O)c(OC)c2)cc(OC)c1O | 45.6 | > 50 | – | –
CC1(C)C[C@@H](O)C[C@@]2(C)OC(=O)C=C12 [(+)-EPILOLIOLIDE] | > 50 | > 50 | – | –
CC(=O)/C=C/[C@@]1(O)C(C)=CC(=O)CC1(C)C | 38.5 | > 50 | – | –
COc1c(O)cc(-c2cc(=O)c3c(O)cc(O)c(CC=C(C)C)c3o2)cc1CC=C(C)C | 16.8 | 8.8 | Dose-dependent effect | Dose-dependent effect
N=C(N)NN [PIMAGEDINE] | 21.4 | – | – | –
COc1cc([C@H]2OC[C@H]3[C@@H]2CO[C@H]3c2ccc(O)c(OC)c2)ccc1O [PINORESINOL] | 39.5 | > 50 | – | –
COc1ccc2c(c1)c(CC(=O)O)c(C)n2C(=O)c1ccc(Cl)cc1 [INDOMETHACIN] | 15.8 | 18.7 | – | –
C=CCc1ccc(O)c(-c2cc(CC=C)ccc2O)c1 [MAGNOLOL] | 35.4 | 38.9 | – | –
COc1cn2c(=O)ccc(O)c2cn1 | > 50 | > 50 | – | –
COc1cc2ccc3cc(OC)c(OC)c(OC)c3c2cc1OC | 49.3 | > 50 | – | –
CC(C)=CCc1c(O)cc(O)c2c(=O)cc(-c3cc(O)c4c(c3)C=CC(C)(C)O4)oc12 | > 50 | > 50 | – | –
CC1(C)C=Cc2c(cc(O)c3c(=O)cc(Oc4ccc(O)cc4)oc23)O1 | > 50 | > 50 | – | –
COc1cc(C[C@@]2(O)CO[C@H](c3ccc(O)c(OC)c3)[C@H]2COC(C)=O)ccc1O | > 50 | > 50 | – | –
CC(C)=CCc1cc(-c2cc(=O)c3c(O)cc(O)c(CC=C(C)C)c3o2)ccc1O | 19.7 | 8.6 | Dose-dependent effect | Dose-dependent effect

Source: ChEMBL document CHEMBL3351807, “2-Phenoxychromones and prenylflavonoids from Epimedium koreanum and their inhibitory effects on LPS-induced nitric oxide and interleukin-1β production” (J Nat Prod, 2014)
